Assay results of several laboratories.
Protocols differ between the studies behind these lines. ≈ marks a conversion by molar mass, not a printed value.

| SMILES | target or system | assay | test system | setting | quantity | value |
| --- | --- | --- | --- | --- | --- | --- |
| O=C(NCc1cn(Cc2ccc(Cl)cc2)nn1)Nc1ccc(Cl)cc1 | Huh-7 | cell growth or viability, CCK-8 |  | 50 µM, 48 h | viability | 65.7% |
| CN1CCN(c2ncc(-c3ccc4c(Nc5ncccn5)cnnc4c3)cn2)CC1 | Trypanosoma cruzi | parasite growth | C2C12 | intracellular, amastigote | EC50 | > 10 µM |
| COc1ccc(NC(=O)Nc2cccc(-c3cn(Cc4ccc(C)cc4)nn3)c2)cc1 | Huh-7 | cell growth or viability, CCK-8 |  | 72 h | IC50 | 19.3 µM |
| O=C(Nc1cccc(-c2cn(Cc3ccc(Cl)cc3)nn2)c1)Nc1ccccc1Br | Huh-7 | cell growth or viability, CCK-8 |  | 50 µM, 48 h | viability | 53.1% |
| CN1CCN(c2ccc(-c3ccc4c(Nc5cnccn5)cnnc4c3)cc2)CC1 | Trypanosoma cruzi | parasite growth | C2C12 | intracellular, amastigote | EC50 | > 10 µM |
| O=C(Cn1ccnc1[N+](=O)[O-])NCc1ccccc1 | Trypanosoma cruzi | parasite growth | Vero, TULAHUEN | 72 h, intracellular, amastigote | IC50 | 2.23 µM |
| COc1ccc(NC(=O)NCc2cn(Cc3ccc(Br)cc3)nn2)cc1 | Huh-7 | cell growth or viability, CCK-8 |  | 50 µM, 48 h | viability | 87.2% |
| CN1CCN(c2ccc(-c3ccc4c(Nc5ncccn5)cnnc4c3)cc2)CC1 | Trypanosoma cruzi | parasite growth | C2C12 | intracellular, amastigote | EC50 | 2.6 µM |
| O=C(NCc1cn(Cc2ccc(Br)cc2)nn1)Nc1ccc(Cl)cc1 | Huh-7 | cell growth or viability, CCK-8 |  | 50 µM, 48 h | viability | 88.2% |
| O=C(Cn1ccnc1[N+](=O)[O-])NCc1ccccc1 | Trypanosoma cruzi | parasite growth |  | 24 h, trypomastigote | IC50 | 1.04 µg/mL |
| COc1ccc(NC(=O)Nc2ccc(-c3cn(Cc4cccc(Cl)c4)nn3)cc2)cc1 | Huh-7 | cell growth or viability, CCK-8 |  | 72 h | IC50 | > 50 µM |
| Cc1ccc(Nc2cnnc3cc(-c4cnc(N5CCCN(C)CC5)nc4)ccc23)cn1 | Trypanosoma cruzi | parasite growth | C2C12 | intracellular, amastigote | EC50 | > 10 µM |
| O=C(NCc1cn(Cc2cccc(Cl)c2)nn1)Nc1ccc(Cl)cc1 | Huh-7 | cell growth or viability, CCK-8 |  | 50 µM, 72 h | viability | 82.2% |
| COc1ccc(Nc2cnnc3cc(-c4cnc(N5CCCN(C)CC5)nc4)ccc23)cc1Cl | Trypanosoma cruzi | parasite growth | C2C12 | intracellular, amastigote | EC50 | 2 µM |
| Cc1ccccc1Cn1cc(-c2cccc(NC(=O)Nc3ccc(F)cc3)c2)nn1 | Huh-7 | cell growth or viability, CCK-8 |  | 50 µM, 72 h | viability | 12.5% |
| O=C(Nc1ccc(Cl)cc1)Nc1cccc(-c2cn(Cc3ccc(Cl)cc3)nn2)c1 | Huh-7 | cell growth or viability, CCK-8 |  | 50 µM, 48 h | viability | 84% |
| Cc1ccc(C(C)C)c(OC2=C(Cl)C(=O)c3ccccc3C2=O)c1 | Alternaria alternata | microbial growth, broth dilution |  |  | MIC | 12 µg/mL (≈ 35.2 µM) |
| O=C(Nc1ccc(-c2cn(Cc3ccc(Cl)cc3)nn2)cc1)Nc1ccccc1Br | Huh-7 | cell growth or viability, CCK-8 |  | 50 µM, 48 h | viability | 80.2% |
| COc1ccc(NC(=O)Nc2cccc(-c3cn(Cc4cccc(Cl)c4)nn3)c2)cc1 | Huh-7 | cell growth or viability, CCK-8 |  | 50 µM, 72 h | viability | 10.8% |
| COc1ccc(Nc2cnnc3ccc(-c4cnc(N5CCN(C)CC5)nc4)cc23)cc1Cl | Trypanosoma cruzi | parasite growth | C2C12 | intracellular, amastigote | EC50 | 5.7 µM |
| COc1ccc(NC(=O)Nc2cccc(-c3cn(Cc4ccc(Cl)cc4)nn3)c2)cc1 | Huh-7 | cell growth or viability, CCK-8 |  | 72 h | IC50 | 15.5 µM |
| O=C(NCc1cn(Cc2ccc(Br)cc2)nn1)Nc1ccccc1Br | Huh-7 | cell growth or viability, CCK-8 |  | 50 µM, 72 h | viability | 72.9% |
| Cc1ccc(Nc2cnnc3ccc(-c4ccc(N5CCCN(C)CC5)cc4)cc23)cn1 | Trypanosoma cruzi | parasite growth | C2C12 | intracellular, amastigote | EC50 | 6.1 µM |
| COc1ccc(NC(=O)Nc2ccc(-c3cn(Cc4ccc(Br)cc4)nn3)cc2)cc1 | Huh-7 | cell growth or viability, CCK-8 |  | 50 µM, 72 h | viability | 91.2% |
